Screening data: PubChem, several laboratories
Most compounds without a hit are left out; they make up all but 2.6% or so of the library.
PHOSPHO1 block: PHOSPHO1 (human) inhibition; recombinant PHOSPHO1, absorbance phosphatase assay; Q8TCT1; inhibition, % at 13.3 µM; 290,000 compounds, 1.1% hits; in the data active = inhibition above about 60%
Target sequence (Q8TCT1 whole entry, looked up): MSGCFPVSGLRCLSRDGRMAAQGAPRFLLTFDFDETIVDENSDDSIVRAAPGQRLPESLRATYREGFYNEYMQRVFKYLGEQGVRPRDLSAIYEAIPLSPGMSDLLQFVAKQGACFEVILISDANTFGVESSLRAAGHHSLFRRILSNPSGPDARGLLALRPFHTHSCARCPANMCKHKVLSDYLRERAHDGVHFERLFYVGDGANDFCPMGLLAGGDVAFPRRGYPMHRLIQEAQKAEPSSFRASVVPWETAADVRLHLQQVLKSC
ASAP1 inh: inhibitors of human ASAP1 ArfGAP activity; AID 624377; ASAP1-stimulated ARF1 GTP hydrolysis, GDP FP detection; 360,000 compounds, 0.19% hits; inhibition, % at 16.5 µM; Q9ULH1; in the data active = inhibition above about 25%
ARFGAP1 inhibitor: inhibitors of rat ARFGAP1 | 360,000 compounds, 0.26% hits | Q62848 | inhibition, % at 16.5 µM | AID 651572 | Arfgap1-stimulated ARF1 GTP hydrolysis, GDP FP detection;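 active = inhibition above a per-plate limit, mean inhibition of low control wells plus 3 SD, cut at about 25% in these data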
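Replicates: Single well per compound | Assay system: Truncated rat Arfgap1 GAP domain | Control set: No-Arfgap1 wells (100%) versus DMSO full-reaction wells (0%) | Times: Enzyme reaction 120 min at 25 °C after 20 min preincubation | Reagent: Human ARF1(Δ1-17)-GTP substrate | Measured by: Tracer-displacement fluorescence polarization with EDTA stop, 620/688 nm | Measure: Percent inhibition of Arfgap1-stimulated GTP hydrolysis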
Calb FLC: C. albicans growth modulation with fluconazole | 300,000 compounds, 0.57% hits | C. albicans CaCi-2 (fluconazole-resistant clinical isolate) + fluconazole, Alamar Blue growth, 48 h | AID 1979 | growth inhibition, % (test concentration not listed);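 active = growth inhibition above about 58% in most replicates, limit read from the data, passing the limit was not always enough; inconclusive = exactly half the replicates above a set limit; inactive = most replicates below a set limit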;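 note: all wells also contain fluconazole at 8 µg/ml as a sub-toxic cotreatment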
VIM-2 inh: blocks Pseudomonas aeruginosa VIM-2 metallo-beta-lactamase. purified VIM-2, nitrocefin hydrolysis, epi-absorbance fluorescence. inhibition, % at 5.6 µM. 290,000 compounds, 0.89% hits;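 active = inhibition above the mean of all tested compounds plus 3 SD, cutoff set per screening run, cut at about 7.5% in these data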;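 note: red hydrolysis product quenches plate fluorescence so inhibitors raise well fluorescence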
IMP-1 inhibitor: inhibitors of Pseudomonas aeruginosa IMP-1 metallo-beta-lactamase | inhibition, % at 5.6 µM | purified IMP-1, nitrocefin hydrolysis, epi-absorbance fluorescence | 290,000 compounds, 0.45% hits | AID 1556;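 active = inhibition above the mean plus 3 SD of all compounds in the same screening run, cut at about 4.5% in these data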
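System: purified recombinant IMP-1 beta-lactamase. Medium: Zinc- and detergent-supplemented HEPES buffer, pH 7.1. Compound: one 5.6 µM dose […]. Schedule: 15 min preincubation plus 25 min reaction at 25 °C. Technique: Epi-absorbance fluorescence, 480 nm excitation, 530 nm emission.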
ARFGAP1 inh conf: confirmation of rat ARFGAP1 inhibitors; inhibition, % at 16.5 µM; shares compounds with ARFGAP1 inhibitor; 890 compounds, 30% hits; ARFGAP1-stimulated ARF1 GTP hydrolysis, GDP tracer FP;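 active = average inhibition over triplicates above the hit cutoff set in the earlier primary screen, cut at about 25% in these data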
Target sequence (Q62848 whole entry, looked up): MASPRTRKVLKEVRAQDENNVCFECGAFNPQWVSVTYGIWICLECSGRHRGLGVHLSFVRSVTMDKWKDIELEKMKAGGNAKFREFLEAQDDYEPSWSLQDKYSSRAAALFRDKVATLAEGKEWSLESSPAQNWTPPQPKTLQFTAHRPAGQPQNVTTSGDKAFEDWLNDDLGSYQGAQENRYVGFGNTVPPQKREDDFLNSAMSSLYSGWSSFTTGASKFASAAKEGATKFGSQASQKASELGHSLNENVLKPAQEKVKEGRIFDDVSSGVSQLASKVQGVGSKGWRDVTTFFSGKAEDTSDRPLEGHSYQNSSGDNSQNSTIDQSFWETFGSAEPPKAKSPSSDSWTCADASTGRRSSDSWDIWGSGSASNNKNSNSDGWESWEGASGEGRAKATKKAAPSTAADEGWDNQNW
A number is an active result; . = inactive; ? = inconclusive; / = no result given; + = active, no number.

SMILES	PHOSPHO1 block	ASAP1 inh	ARFGAP1 inhibitor	Calb FLC	VIM-2 inh	IMP-1 inhibitor	ARFGAP1 inh conf
CCOC(=O)c1ccc(Nc2cc(C)nc(-c3ccccc3)n2)cc1	.	.	27.0	.	.	.	.
Cc1ccc(NC(=O)NNC(=O)COc2ccc([N+](=O)[O-])cc2)cc1C	.	.	32	.	.	.	34
CCOC(=O)[C@]12CCC=C1N(Cc1ccco1)C(=O)[C@H](CC(=O)NCC1CCCCC1)C2	/	.	.	/	/	/	/
CC(=O)OCC(=O)Nc1cc(S(=O)(=O)N2CCCCCC2)ccc1Cl	.	.	25.2	.	.	.	.
CCCCc1c(-c2ccccc2OC)ncn1Cc1ccc(Br)cc1	/	.	.	/	/	/	/
CCOC(=O)Cc1csc(NC(=O)CN2C(=O)c3ccccc3S2(=O)=O)n1	.	.	33	/	.	.	.
Nc1ccccc1N=c1ssnc1Cl	.	.	.	/	.	.	/
COc1ccc(N2CCN(C(=O)c3ccc(C(C)(C)C)cc3)CC2)cc1	.	.	27.9	.	.	.	.
O=C(CNC(=O)c1ccccc1)NCCc1ccc(O)c(O)c1	.	.	.	.	.	.	/
C[C@@H]1C[C@H]2[C@@H]3CCC4=CC(=O)C=C[C@]4(C)[C@@]3(F)[C@@H](O)C[C@]2(C)[C@@]1(O)C(=O)CO	/	.	29	.	/	/	.
C[C@@H]1ON(C)[C@H]2C[C@H]3c4cc(-c5ccccc5)ccc4CCN3C[C@@H]12	/	.	.	/	/	/	/
O=C(CCc1nnc(CCCCc2ccccc2)o1)NCCc1cccnc1	.	.	.	.	.	.	/
Cc1cccc(/C=N/Nc2ccc3ccccc3n2)c1	.	.	25.2	.	.	.	.
COc1ccc(Cl)c(-c2cc(C(=O)Nc3ccccc3)[nH]n2)c1	/	.	24.7	/	/	/	.
Cc1c(C(=O)NN)nn(-c2ccc(Cl)cc2)c(=O)c1C#N	.	.	24.6	.	.	.	.
O=C(COC(=O)c1ccc([N+](=O)[O-])cc1)NC12CC3CC(CC(C3)C1)C2	/	.	26	/	/	/	.
O=C(N/N=C/c1cccc([N+](=O)[O-])c1)c1ccc(COc2ccccc2-c2ccccc2)cc1	.	.	35	.	.	.	.
COc1ccccc1CCn1cnc(-c2ccc(F)cc2)c1CC(C)C	/	.	.	/	/	/	/
CC(=O)Nc1ccc(NC(=O)c2cc(=O)c3cc(C)c(C)cc3o2)cc1	.	.	28.7	.	.	.	.
CC1CC(C)CN(S(=O)(=O)CC23CCC(CC2=O)C3(C)C)C1 (configuration not stated)	.	.	24.7	.	.	.	.
O=C(c1ccncc1)N1CCN(S(=O)(=O)c2cccc(Cl)c2)CC1	/	.	27	.	/	/	.
CCOC(=O)N1CCC(NC(=O)c2sc3nc4n(c(=O)c3c2C)CCCC4)CC1	.	.	.	.	.	.	/
COC(=O)c1cc2c(c3c4ccccc4n(S(=O)(=O)c4cccc(C)c4)c13)C(=O)N(Cc1ccccc1OC)C2	/	.	.	/	/	/	/
CC(C)C[C@H]1CN([C@@H](Cc2ccc(O)cc2)CN2CCCC2CN2C(=S)NC[C@@H]2Cc2ccccc2)C(=S)N1CC1CCCCC1 (some centres not stated)	/	.	.	/	/	/	/
O=C(Nc1ccc(S(=O)(=O)N2CCOCC2)cc1)c1cc(-c2cc(Cl)ccc2O)n[nH]1	.	.	41.0	.	.	.	28.9
SMILES	PHOSPHO1 block	ASAP1 inh	ARFGAP1 inhibitor	Calb FLC	VIM-2 inh	IMP-1 inhibitor	ARFGAP1 inh conf
COc1ccc([C@H]2C[C@@H](n3cc(COC(=O)c4ccccc4)nn3)[C@H](O)CN2C(=O)C2CCCCC2)cc1	/	.	26	/	/	/	.
Cc1ccc(NC(=O)CN(C)C(=O)c2ccc(Sc3nncn3C)c([N+](=O)[O-])c2)cc1	/	.	+	/	/	/	.
CC(C)NC(=O)C1(C)CN(S(C)(=O)=O)CC(=O)N1C1CCCCCC1 (configuration not stated)	/	.	.	/	/	/	/
CCC(CC)c1nnc(NC(=O)c2cccc(S(=O)(=O)N3CCOCC3)c2)s1	/	.	28	/	/	/	.
CCCCOCCCNC(=O)C[C@H]1C[C@@]2(C(=O)OC)C(=C[C@H](C(C)(C)C)O[C@@H]2C)N(CCC2=CCCCC2)C1=O	/	.	.	/	/	/	/
OCCOCCNc1ncnc2sc(-c3ccccc3)cc12	.	.	35.9	.	.	.	.
COC(=O)C1=C(C)N(C)C(=NCc2ccc(OC)cc2)NC1c1ccc(Cl)cc1 (configuration not stated)	/	.	.	/	/	/	/
CCCCCCCCN1C(=O)[C@H](CC(=O)NCc2ccccc2)C[C@@]2(C(=O)OCC)CCC=C12	/	.	28.4	/	/	/	.
C=CCN(CC=C)C(=S)Nc1ccc2nsnc2c1	.	.	32	.	.	.	.
CC(=O)c1ccc(NC(=O)COC(=O)c2c3c(nc4ccccc24)/C(=C\c2cccs2)CCC3)cc1	.	.	32.0	.	.	.	.
CCn1c(CNC(=O)c2cccs2)nnc1SCC(=O)Nc1ccc(Cl)cc1	.	.	31	.	.	.	.
CCCN1CCCCC(NC(=O)c2ccccc2OC)C1=O (configuration not stated)	/	.	.	/	/	/	/
COC(=O)C1=C(C)N(C)C(=NCc2ccc(C(F)(F)F)cc2)NC1c1ccc(F)cc1 (configuration not stated)	/	.	.	/	/	/	/
CN1OC[C@@H]2CN3C(=O)N(c4ccccc4)c4ccccc4[C@@H]3C[C@@H]21	/	.	.	/	/	/	/
Cc1cc(C)n2nc(SCC(=O)N/N=C/c3ccccc3F)nc2n1	.	.	26.7	.	.	.	.
CN1c2ccsc2/C(=N/Nc2ccccc2)CS1(=O)=O	.	.	28.7	.	.	.	.
Cc1c(O)ccc2c(O)c(NC(=O)c3ccc4c(c3)CCC(C)(C)O4)c(=O)oc12	.	.	40	.	.	.	.
Cc1ccc(CSc2ncnc3ccccc23)cc1	.	.	24.8	.	.	.	.
Cc1sc2ncnc(N3CCC(C(=O)NCC(=O)Nc4ccc(F)c(F)c4)CC3)c2c1C	.	.	25	.	.	.	.
COc1ccccc1NS(=O)(=O)c1cc2c(cc1C)NC(=O)CO2	.	.	51	.	.	.	.
O=C(NCc1ccccc1C(F)(F)F)C1CC(c2ccc(C(F)(F)F)cc2)=NO1 (configuration not stated)	.	.	28	.	/	/	.
C=CCN1[C@@H](C)[C@@H](c2ccccc2)Oc2c(Cl)cccc2S1(=O)=O	/	.	.	/	/	/	/
O=C(CSc1nnc(Nc2ccccc2)s1)NC1CCCC1	/	.	26	/	/	/	.
CCOc1cc(C2C(C#N)=C(N)Oc3n[nH]c(C)c32)ccc1OCCN1CCOCC1 (configuration not stated)	.	.	.	.	.	.	/
CN(C)c1ccc(NC(=O)CSc2nnc(-c3ccco3)c(-c3ccco3)n2)cc1	.	.	.	.	.	.	/
